Drawing on ChEMBL document CHEMBL1158082, “Cytotoxic hypothemycin analogues from Hypomyces subiculosus” (J Nat Prod, 2006), this text covers IC50 for four compounds.

By IC50 is commonly meant the concentration needed to halve the response being measured. Low values mean higher potency, high ones lower potency.

Holding throughout (type): functional, cell-based
One test relates to SK-OV-3. Nature of the test: Cytotoxicity against human SKOV3 cells. In short, it runs like this: (§1)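 Cells were kept in McCoy's 5A with 10% FBS and 2 mM L-glutamine at 37 °C and 5% CO2. About 4000 cells per well were plated and left to adhere overnight. Compounds from 50 mM DMSO stocks were diluted in medium (dilution series 100 µM to 0.1 pM, before addition) and added in duplicate. After 72 h, viability was read by CellTiter-Glo luminescence at room temperature.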

In a further test the test system is HT-29. Nature of the test: Cytotoxicity against human HT-29 cells. Put shortly: as §1
The next test relates to COLO-829. Put plainly: Cytotoxicity against human COLO829 cells. In short, it runs like this: as §1

For the compound `COc1cc(O)c2c(c1)[C@H]1O[C@@H]1CCCC(=O)CCC[C@H](C)OC2=O`, the IC50 with SK-OV-3 was more than 100 µM.

As for `C[C@H]1C/C=C/[C@@H](O)[C@@H](O)CC[C@H]2O[C@@H]2c2cc(O)cc(O)c2C(=O)O1`, the IC50 was more than 100000 nM with HT-29, more than 100000 nM with COLO-829 and more than 100 µM in the test on SK-OV-3.

For the compound `C[C@H]1C/C=C\C(=O)[C@@H](O)[C@@H](O)C[C@H]2O[C@@H]2c2cc(O)cc(O)c2C(=O)O1`, the IC50 came to 100 nM with HT-29, 38 nM with COLO-829 and 1.8 µM in the test on SK-OV-3.

With `COc1cc(O)c2c(c1)[C@H]1O[C@@H]1C[C@H](O)[C@H](O)C(=O)/C=C\C[C@H](C)OC2=O` [HYPOTHEMYCIN], the half-inhibitory concentration (IC50) was determined as 150 nM in the test on HT-29, 70 nM in the test with COLO-829 and 5.9 µM in the test on SK-OV-3.
